One experiment has as its target T1, Cytochrome P450 26A1 (Homo sapiens, UniProt O43174).
T1 sequence (O43174 whole entry): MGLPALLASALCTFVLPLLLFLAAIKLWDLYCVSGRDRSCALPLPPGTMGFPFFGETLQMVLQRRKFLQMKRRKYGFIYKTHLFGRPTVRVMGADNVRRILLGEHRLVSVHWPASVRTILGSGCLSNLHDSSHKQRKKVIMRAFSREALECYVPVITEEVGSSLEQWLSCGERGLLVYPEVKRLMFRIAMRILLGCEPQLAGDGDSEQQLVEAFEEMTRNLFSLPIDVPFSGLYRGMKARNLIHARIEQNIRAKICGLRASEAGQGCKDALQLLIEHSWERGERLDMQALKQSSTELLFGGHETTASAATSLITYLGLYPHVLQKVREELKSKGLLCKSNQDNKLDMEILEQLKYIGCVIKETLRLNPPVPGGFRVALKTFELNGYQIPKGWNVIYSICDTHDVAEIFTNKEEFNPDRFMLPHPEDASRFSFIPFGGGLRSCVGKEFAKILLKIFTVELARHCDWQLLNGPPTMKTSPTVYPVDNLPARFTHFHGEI
In words: Inhibition of CYP26A1 in human MCF7 cells.

The test system of experiment [1] is SH-SY5Y. In words: Increase in all-trans retinoic acid-induced CYP26B1 mRNA expression in human SH-SY5Y cells at 10 uM relative to R116010. The experiment is classed as functional, cell-based.
Experiment [2] has as its system SH-SY5Y. The experiment is described as follows: Increase of CYP26B1 mRNA expression in human SH-SY5Y cells. The experiment is classed as functional, cell-based. An outline of the steps: (§1)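 SH-SY5Y neuroblastoma cells were grown at 37 °C in RPMI 1640 with 10% foetal calf serum and 2 mM L-glutamine under 5% CO2. Inhibitor was given alone or with atRA (DMSO vehicle) for 24 h. Total RNA was reverse transcribed and CYP26B1 was measured by TaqMan real-time PCR, normalised to β-actin. Results are fold change versus atRA-only cells by the comparative Ct method, mean ± S.E.M., n ≥ 3.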

The subject of experiment [3] is SH-SY5Y. In words: Increase in all-trans retinoic acid-induced CYP26B1 mRNA expression in human SH-SY5Y cells at 0.01 to 10 uM after 24 hrs relative to all-trans retinoic acid. The experiment is classed as functional. As to conditions: in the assay text read “0.1 to 10 uM” for “0.01 to 10 uM”. An outline of the steps:
as §1

A further experiment has as its system T47D. In words: Inhibition of all-trans retinoic acid metabolism in human T47D cells. It is filed as functional, cell-based.
Experiment [4] has as its system SH-SY5Y. In words: Increase of all-trans retinoic acid-induced CYP26B1 mRNA expression in human SH-SY5Y cells at 1 uM after 24 hrs relative to all-trans retinoic acid. The experiment is classed as functional. An outline of the steps:
as §1

Activity calls are given as the source filed them. The rule behind the calls is not given here.

As to `c1ccc(C(c2ccc(Nc3ccc4c(c3)CCC4)cc2)n2ccnc2)cc1` (stereo unspecified), half-maximal inhibition at Cytochrome P450 26A1 (IC50) required 1 µM.

Turning to `CC(c1ccc(Nc2ccccc2)cc1)n1cncn1` (stereo unspecified), the half-inhibitory concentration (IC50) against Cytochrome P450 26A1 is > 50 µM. `c1ccc(Nc2ccc(C(c3ccccc3)n3ccnc3)cc2)cc1` (stereo unspecified): at Cytochrome P450 26A1, the IC50 worked out at 5 µM.

With `c1ccc(C(c2ccc(Nc3ccc4ccccc4c3)cc2)n2ccnc2)cc1` (stereo unspecified), the outcome with SH-SY5Y [1] was Active. The compound further showed an IC50 against Cytochrome P450 26A1 of 0.5 µM. For the same compound, in the experiment on SH-SY5Y [2], the result was inactive. For `CCc1ccc(C(c2cc3ccccc3o2)n2cncn2)cc1` (stereo unspecified), the IC50 against Cytochrome P450 26A1 turned out to be 4.5 µM. For `c1ccc(C(c2ccc(Nc3nc4ccccc4o3)cc2)n2ccnc2)cc1` (stereo unspecified), the “fold change (FC)” value with SH-SY5Y [3] amounted to 4. This compound had an IC50 at Cytochrome P450 26A1 of 0.9 µM. Also, the result in the experiment with SH-SY5Y [2] was inactive.

For `c1ccc(-c2ccc(C(c3cc4ccccc4o3)n3cncn3)cc2)cc1` (stereo unspecified), it took 7 µM to reach half-maximal inhibition against Cytochrome P450 26A1 (IC50). Compound `C[C@H]([C@@H](c1ccc(Nc2nc3ccccc3s2)cc1)n1ccnc1)N(C)C` came in with a 50% inhibitory concentration (IC50) with T47D of 0.0087 µM. For the same compound, in the experiment with SH-SY5Y [4], the “fold change (FC)” value is 5.

Take `c1ccc(Nc2ccc(C(c3ccccc3)n3cncn3)cc2)cc1` (stereo unspecified): half-maximal inhibition against Cytochrome P450 26A1 (IC50) was put at 5 µM. The outcome in the experiment with SH-SY5Y [4] was inactive. `c1ccc(C(c2ccc(Nc3nc4ccccc4s3)cc2)n2ccnc2)cc1` (stereo unspecified): the “fold change (FC)” value with SH-SY5Y [3] amounted to 2. This compound came in with an IC50 against Cytochrome P450 26A1 of 1.5 µM. In addition, in the experiment with SH-SY5Y [2], the result was inactive. For `CC(c1ccc(Nc2ccccc2)cc1)n1ccnc1` (stereo unspecified), the half-inhibitory concentration (IC50) on Cytochrome P450 26A1 worked out at 35 µM. On the same count and under the same terms, the same measure for `c1ccc(C(c2ccc(Nc3nc4ccccc4[nH]3)cc2)n2ccnc2)cc1` (stereo unspecified): 2.5 µM; for `CC(c1ccc(Nc2ccc3ccccc3c2)cc1)n1ccnc1` (stereo unspecified): 15 µM.

These data come from ChEMBL document CHEMBL1140061, “Novel azolyl-(phenylmethyl)]aryl/heteroarylamines: potent CYP26 inhibitors and enhancers of all-trans retinoic acid activity in neuroblastoma cells” (Bioorg Med Chem, 2008).
